Laboratory results published in ChEMBL document CHEMBL2331463, “Probing functional diversity in pactamycin toward antibiotic, antitumor, and antiprotozoal activity” (Bioorg Med Chem, 2013).
pIC50: −log10 of the molar value. In brackets after ≈: the same amount, converted by molar mass.

Assays:
Plasmodium falciparum [1] = experiment: Antimalarial activity against Plasmodium falciparum Dd2 after 72 hrs by SYBR Green-based fluorescence assay; assay type: functional, organism-based; settings: Dd2, 72 h
How it was run: (§1)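 Drug stocks were made at 10 mM in sterile distilled water and serially diluted in culture medium. These were added in quadruplicate to asynchronous P. falciparum cultures at 0.2% parasitemia and 2% hematocrit, then incubated 72 h at 37 °C. Lysis buffer containing SYBR Green I was added, followed by 1 h at room temperature in the dark. Fluorescence was read at ex 497/em 520 nm, and IC50 was obtained by nonlinear regression of logistic dose-response curves.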

Pseudomonas aeruginosa = experiment: Antibacterial activity against Pseudomonas aeruginosa ATCC 27853 after 20 hrs by broth microdilution method; assay type: functional; settings: ATCC 27853, 20 h
How it was run: (§2)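 MIC determined by standard broth microdilution following CLSI recommendations (document M07-A8).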

Enterococcus faecalis = experiment: Antibacterial activity against Enterococcus faecalis ATCC 29212 after 20 hrs by broth microdilution method; assay type: functional; settings: ATCC 29212, 20 h; how it was run: as §2
Staphylococcus aureus = experiment: Antibacterial activity against Staphylococcus aureus ATCC 25923 after 20 hrs by broth microdilution method; assay type: functional; settings: ATCC 25923, 20 h; how it was run: as §2
Acinetobacter baumannii = experiment: Antibacterial activity against Acinetobacter baumannii clinical isolate after 20 hrs by broth microdilution method; assay type: functional; how it was run: as §2
Escherichia coli = experiment: Antibacterial activity against Escherichia coli ATCC 25922 after 20 hrs by broth microdilution method; assay type: functional; settings: ATCC 25922, 20 h; how it was run: as §2
[2] = Cytotoxicity against human MDA231 cells; assay type: functional, cell-based; settings: MDA-MB-231
Klebsiella pneumoniae = experiment: Antibacterial activity against Klebsiella pneumoniae ATCC 700603 after 20 hrs by broth microdilution method; assay type: functional; settings: ATCC 700603, 20 h; how it was run: as §2
Plasmodium falciparum [3] = experiment: Antimalarial activity against Plasmodium falciparum D6 after 72 hrs by SYBR Green-based fluorescence assay; assay type: functional, organism-based; settings: D6, 72 h; how it was run: as §1
PC-3 = experiment: Cytotoxicity against human PC3 cells; assay type: functional, cell-based; settings: for pIC50: Homo sapiens, PC-3
Plasmodium falciparum [4] = experiment: Antimalarial activity against Plasmodium falciparum 7G8 after 72 hrs by SYBR Green-based fluorescence assay; assay type: functional, organism-based; settings: 7G8, 72 h; how it was run: as §1
HCT-116 = experiment: Cytotoxicity against human HCT116 cells; assay type: functional, cell-based
WI-38 = experiment: Cytotoxicity against human WI38 cells; assay type: functional, cell-based; settings: for pIC50: Homo sapiens, WI-38

Structure (SMILES)	pIC50 (Plasmodium falciparum [1])	MIC (Pseudomonas aeruginosa) [µg/mL]	MIC (Enterococcus faecalis) [µg/mL]	MIC (Staphylococcus aureus) [µg/mL]	MIC (Acinetobacter baumannii) [µg/mL]	MIC (Escherichia coli) [µg/mL]	pIC50 [2]	MIC (Klebsiella pneumoniae) [µg/mL]	pIC50 (Plasmodium falciparum [3])	pIC50 (PC-3)	pIC50 (Plasmodium falciparum [4])	pIC50 (HCT-116)	pIC50 (WI-38)	inhibition (INH) (PC-3) [%]	inhibition (INH) (WI-38) [%]
CC(=O)c1cccc(N[C@H]2[C@H](N)[C@]3(NC(=O)O[C@H]3C)[C@@](C)(O)[C@@]2(O)CO)c1	< 5.60	> 128	> 128	> 128	> 128	> 128	< 6.00	> 128	< 5.60	< 6.00	< 5.60	< 6.00	< 6.00	–	–
CC(=O)c1cccc(N[C@H]2[C@H](N)[C@@](NC(=O)N3CCOCC3)([C@H](C)O)[C@@](C)(O)[C@@]2(O)CO)c1	< 5.60	> 128	> 128	> 128	> 128	> 128	< 6.00	> 128	< 5.60	< 6.00	< 5.60	< 6.00	< 6.00	–	–
CC(=O)c1cccc(N[C@H]2[C@H](N)[C@@](NC(=O)N(C)C)([C@H](C)O)[C@@](C)(O)[C@@]2(O)CO)c1	> 8.60	128 (≈ 302 µM)	64 (≈ 151 µM)	2 (≈ 4.71 µM)	128 (≈ 302 µM)	4 (≈ 9.42 µM)	6.59	8 (≈ 18.8 µM)	> 8.60	6.51	8.60	7.15	< 6.00	–	–
CC(=O)c1cccc(N[C@H]2[C@H](N)[C@]3(NC(=O)O[C@H]3C)[C@@](C)(O)[C@@]2(O)COC(=O)c2c(C)cccc2O)c1 [PACTAMYCATE]	< 5.60	> 128	> 128	> 128	> 128	> 128	< 6.00	> 128	< 5.60	< 6.00	< 5.60	< 6.00	< 6.00	–	–
CCN(CC)C(=O)N[C@@]1([C@H](C)O)[C@@H](N)[C@H](Nc2cccc(C(C)=O)c2)[C@](O)(CO)[C@]1(C)O	7.40	> 128	128 (≈ 283 µM)	4 (≈ 8.84 µM)	> 128	> 128	6.36	> 128	7.54	6.40	7.38	6.64	< 6.00	–	–
C[C@H](O)[C@]1(NC(=O)N(C)C)[C@@H](N)[C@H](Nc2cccc(F)c2)[C@](O)(CO)[C@]1(C)O	8.13	> 128	128 (≈ 320 µM)	4 (≈ 9.99 µM)	64 (≈ 160 µM)	8 (≈ 20 µM)	< 6.00	32 (≈ 79.9 µM)	8.19	< 6.00	> 8.60	6.72	< 6.00	35	34
CC(=O)c1cccc(N[C@H]2[C@H](N)[C@@](NC(=O)N3CCCC3)([C@H](C)O)[C@@](C)(O)[C@@]2(O)CO)c1	8.05	> 128	128 (≈ 284 µM)	8 (≈ 17.8 µM)	> 128	64 (≈ 142 µM)	6.92	128 (≈ 284 µM)	8.05	6.82	8.00	7.05	< 6.00	–	–
COc1cccc(N[C@H]2[C@H](N)[C@@](NC(=O)N(C)C)([C@H](C)O)[C@@](C)(O)[C@@]2(O)CO)c1	7.94	> 128	> 128	16 (≈ 38.8 µM)	128 (≈ 310 µM)	64 (≈ 155 µM)	< 6.00	> 128	7.86	< 6.00	7.70	6.41	< 6.00	–	–
CC(=O)c1cccc(N[C@H]2[C@H](N)[C@@](NC(=O)N(C)C)([C@H](C)O)[C@@](C)(O)[C@@]2(O)COC(=O)c2c(C)cccc2O)c1 [PACTAMYCIN]	> 8.60	128 (≈ 229 µM)	128 (≈ 229 µM)	0.12 (≈ 0.215 µM)	16 (≈ 28.6 µM)	16 (≈ 28.6 µM)	6.30	32 (≈ 57.3 µM)	> 8.60	6.62	8.60	7.15	< 6.00	–	–
C[C@H](O)[C@]1(NC(=O)N(C)C)[C@@H](N)[C@H](Nc2ccccc2)[C@](O)(CO)[C@]1(C)O	7.86	> 128	> 128	64 (≈ 167 µM)	> 128	32 (≈ 83.7 µM)	< 6.00	64 (≈ 167 µM)	7.84	< 6.00	7.73	6.09	< 6.00	–	–
C[C@H](O)[C@]1(NC(=O)N(C)C)[C@@H](N)[C@H](Nc2cccc(C(F)(F)F)c2)[C@](O)(CO)[C@]1(C)O	8.46	> 128	64 (≈ 142 µM)	2 (≈ 4.44 µM)	64 (≈ 142 µM)	16 (≈ 35.5 µM)	6.42	128 (≈ 284 µM)	8.17	6.12	> 8.60	7.00	< 6.00	–	42
CC(=O)c1cccc(N[C@H]2[C@H](N)[C@@](NC(=O)N3CCCCC3)([C@H](C)O)[C@@](C)(O)[C@@]2(O)CO)c1	5.70	> 128	> 128	> 128	> 128	> 128	< 6.00	> 128	< 5.60	< 6.00	5.80	< 6.00	< 6.00	–	–
